The MIC80 is an inhibitory concentration at the 80% level, which refers to growth in some studies and to a panel of isolates in others. Lower therefore signals greater potency. Broadly, the IC50 is the point on the concentration scale where inhibition reaches its midpoint.

In one assay the test system is Candida parapsilosis. Put plainly: Antifungal activity against clinical strain Candida parapsilosis by microplate reader assay. Format: functional. The settings on record: Lodderomyces parapsilosis. The procedure, abridged:
(§1)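 Broth microdilution read by optical density at 630 nm. MIC80 is the first well with about 80% less growth than the drug-free well. Each concentration was run in three replicate wells, and values are means of three independent experiments.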

Another assay relates to Candida tropicalis. The assay is described as follows: Antifungal activity against clinical strain Candida tropicalis by microplate reader assay. Format: functional. The procedure, abridged: as §1
Another assay deals with Candida albicans. Put plainly: Antifungal activity against Candida albicans ATCC 76615 by microplate reader assay. To be noted: ATTCC76615. The assay is classed as functional. The procedure, abridged:
as §1

For a further assay, the system named is Cryptococcus neoformans. The assay is described as follows: Antifungal activity against Cryptococcus neoformans ATCC 32609 by microplate reader assay. The settings on record: ATTCC32609. The assay is classed as functional. The procedure, abridged: as §1
Assay [1] deals with Bel-7402. Put plainly: Antitumor activity against human Bel-7402 cells implanted in BALB/c-nu mouse assessed as tumor growth inhibition at 100 mg/kg, IG administered everyday for 7 days relative to control. Format: functional. The settings on record: Bel-7402, po, 168 h, time 7 day, read-out: TGI.
The test system of a further assay is SPC-A4. The assay is described as follows: Cytotoxicity against human SPC-A4 cells assessed as reduction in cell viability by sulforhodamine B assay. The assay is classed as functional, cell-based. The procedure, abridged: (§2)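 Cells were kept in RPMI-1640 with 10% FBS, 2 mM L-glutamine, 50 μM β-mercaptoethanol and penicillin/streptomycin, at 37 °C in 5% CO2. SRB assay used 100, 10, 1, 0.1 and 0.01 μM, each in triplicate. Percent inhibition was calculated against solvent control OD. IC50 came from Logit curve fitting and is the mean of three independent experiments.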

Another assay deals with A549. Put plainly: Cytotoxicity against human A549 cells assessed as reduction in cell viability by sulforhodamine B assay. The assay is classed as functional, cell-based. In a few lines: as §2
A further assay relates to HCT-116. The assay is described as follows: Cytotoxicity against human HCT-116 cells assessed as reduction in cell viability by sulforhodamine B assay. Format: functional, cell-based. The procedure, abridged: as §2
On the technique in general: Sulforhodamine B stains cellular protein and so reports cell mass.

Assay [2] is described as follows: Cytotoxicity against human HO-8910 cells assessed as reduction in cell viability by sulforhodamine B assay. The assay is classed as functional, cell-based. In a few lines:
as §2

The test system of assay [3] is Bel-7402. Put plainly: Cytotoxicity against human Bel-7402 cells assessed as reduction in cell viability by sulforhodamine B assay. The assay is classed as functional, cell-based. The procedure, abridged: as §2
Another assay concerns HL-60. The assay is described as follows: Cytotoxicity against human HL-60 cells assessed as reduction in cell viability by sulforhodamine B assay. The assay is classed as functional, cell-based. In a few lines:
as §2

The next assay relates to MKN-28. The assay is described as follows: Cytotoxicity against human MKN-28 cells assessed as reduction in cell viability by sulforhodamine B assay. The assay is classed as functional, cell-based. The procedure, abridged: as §2
In a further assay the test system is MCF7. The assay is described as follows: Cytotoxicity against human MCF7 cells assessed as reduction in cell viability by sulforhodamine B assay. The assay is classed as functional, cell-based. The procedure, abridged:
as §2

A further assay concerns CCRF S-180. The assay is described as follows: Antitumor activity against mouse S-180 cells implanted in KM mouse assessed as tumor growth inhibition at 25 mg/kg, IG administered everyday for 7 days relative to control. The settings on record: CCRF S-180, po, 168 h, time 7 day, read-out: TGI. Format: functional. In a few lines:
(§3)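 S-180 or H22 cells, about 2.5 × 10⁶ per mouse, injected s.c. in the right axilla of wild-type KM mice. Randomized after 24 h and dosed intragastrically for 7 days; sacrificed 24 h after the last dose. TGI = (W_C − W_T)/W_C × 100% from average tumor weight. n = 8; one-way ANOVA vs vehicle.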

The test system of a further assay is Pyricularia oryzae. Put plainly: Antifungal activity against Pyricularia oryzae P-2B by measuring minimum morphological deformation concentration. Format: functional. The settings on record: read-out: MEC.
In the next assay the test system is H22. The assay is described as follows: Antitumor activity against mouse H22 cells implanted in KM mouse assessed as tumor growth inhibition at 25 mg/kg, IG administered everyday for 7 days relative to control. The assay is classed as functional. To be noted: H22, po, 168 h, time 7 day, read-out: TGI. In a few lines:
as §3

In brackets after ≈: the same amount, converted by molar mass.

Turning to `CCC(C)n1ncn(-c2ccc(N3CCN(c4ccc(OCC5COC(Cn6cncn6)(c6ccc(Cl)cc6Cl)O5)cc4)CC3)cc2)c1=O` (configuration not stated) [ITRACONAZOLE], the MIC80 in the assay on Candida parapsilosis is less than 0.125 mg/L; in the assay on Candida tropicalis, 1 mg/L (≈ 1.42 µM); in the assay on Candida albicans it was less than 0.125 mg/L; in the assay on Cryptococcus neoformans it was 2 mg/L (≈ 2.83 µM).
In the case of `O=c1[nH]c(=O)n(C2CCCO2)cc1F` (configuration not stated) [TEGAFUR], the inhibition in vivo at 100 mg/kg with Bel-7402 [1] stood at 81.8%.
On to `CO[C@@H]1[C@@H](O)[C@H](O[C@@H]2[C@@H](O)[C@H](O[C@H]3[C@H](O)[C@@H](O)[C@H](O[C@H]4[C@H](O[C@H]5CC[C@@]6(C)C(CC=C7[C@H]6CC[C@]68C(=O)O[C@@](C)(CCC=C(C)C)[C@H]6[C@@H](OC(C)=O)C[C@@]78C)C5(C)C)OC[C@@H](OS(=O)(=O)[O-])[C@@H]4O)O[C@@H]3C)OC[C@H]2O)O[C@H](CO)[C@H]1O.[Na+]` (some centres not stated), for which the MIC80 was determined as 32 mg/L in the assay with Candida parapsilosis, 30 mg/L with Candida tropicalis, 20 mg/L against Candida albicans and 25 mg/L in the assay on Cryptococcus neoformans. In addition, the IC50 came to 3.67 µM in the assay on SPC-A4; 1.7 µM with A549; 1.61 µM with HCT-116; 2.32 µM in assay [2]; 2.4 µM with Bel-7402 [3]; 1.65 µM in the assay on HL-60. In addition, the IC50 with MKN-28 was found to be 2.81 µM; in the assay on MCF7, 2.3 µM.
For the compound `O=c1[nH]cc(F)c(=O)[nH]1` [FLUOROURACIL], the inhibition in vivo at 25 mg/kg with CCRF S-180 and in the assay with H22 was 39.4% throughout. In addition, the minimal effective concentration with Pyricularia oryzae is not above 5 µg/mL.
Take `OC(Cn1cncn1)(Cn1cncn1)c1ccc(F)cc1F` [FLUCONAZOLE]: the MIC80 came to 0.5 mg/L (≈ 1.63 µM) in the assay on Candida parapsilosis, 1 mg/L (≈ 3.27 µM) against Candida tropicalis, 0.25 mg/L (≈ 0.816 µM) in the assay on Candida albicans and 2 mg/L (≈ 6.53 µM) against Cryptococcus neoformans.
On to `CN(C/C=C/C#CC(C)(C)C)Cc1cccc2ccccc12` [TERBINAFINE], for which the MIC80 against Candida parapsilosis was less than 0.125 mg/L; against Candida tropicalis, less than 0.125 mg/L; with Candida albicans, 32 mg/L (≈ 110 µM); against Cryptococcus neoformans it was less than 0.125 mg/L.
For the compound `C=C(C)CCC[C@]1(C)OC(=O)[C@]23CC[C@@H]4C(=CCC5C(C)(C)[C@@H](O[C@@H]6OC[C@@H](OS(=O)(=O)[O-])[C@H](O)[C@H]6O[C@@H]6O[C@H](C)[C@@H](O[C@@H]7OC[C@@H](O)[C@H](O[C@@H]8O[C@H](CO)[C@@H](O)[C@H](OC)[C@H]8O)[C@H]7O)[C@H](O)[C@H]6O)CC[C@@]54C)[C@]2(C)CC(=O)[C@@H]31.[Na+]` (some centres not stated), the MIC80 against Candida parapsilosis, against Candida tropicalis, in the assay with Candida albicans and against Cryptococcus neoformans was 25 mg/L in each case. The IC50 was determined as 1.5 µM with SPC-A4; 1.3 µM in the assay with A549; 1.09 µM in the assay with HCT-116; 1.9 µM in [2]; 1.3 µM in the assay with Bel-7402 [3]; 1.95 µM in the assay on HL-60. The IC50 was found to be 1.82 µM with MKN-28 and 1.56 µM in the assay with MCF7.
For the compound `C=C(C)CCC[C@]1(C)OC(=O)[C@]23CC[C@@H]4C(=CCC5C(C)(C)[C@@H](O[C@@H]6OC[C@@H](OS(=O)(=O)O)[C@H](O)[C@H]6O[C@@H]6O[C@H](C)[C@@H](O[C@@H]7OC[C@@H](O)[C@H](O[C@@H]8O[C@H](CO)[C@@H](O)[C@H](OC)[C@H]8O)[C@H]7OS(=O)(=O)O)[C@H](O)[C@H]6O)CC[C@@]54C)[C@]2(C)C[C@H](OC(C)=O)[C@@H]31.[Na+].[Na+].[Na+]` (some centres not stated), the MIC80 in the assay on Candida parapsilosis was determined as 4 mg/L; in the assay with Candida tropicalis it was 8 mg/L; in the assay on Candida albicans it was 4 mg/L; with Cryptococcus neoformans, 16 mg/L. Further, the IC50 in the assay with SPC-A4 amounted to 1.3 µM; with A549, 0.75 µM; with HCT-116 it was 0.93 µM; in [2], 1.9 µM; in the assay with Bel-7402 [3], 1.3 µM; in the assay on HL-60 it was 0.65 µM. Moreover, the IC50 stood at 2.03 µM in the assay with MKN-28 and 1.79 µM in the assay on MCF7.

The values are drawn from ChEMBL document CHEMBL4811272, “A new sulfated triterpene glycoside from the sea cucumber Colochirus quadrangularis, and evaluation of its antifungal, antitumor and immunomodulatory activities” (Bioorg Med Chem, 2021).
